From PubChem BioAssay AID588621 (Sanford-Burnham Center for Chemical Genomics, 2011) come the findings set out here.

Out of some 360,000 compounds screened, about 890 (0.25%) were called active. The sample as a whole holds a higher share of actives than the screen did. Values without a mark were called inactive.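 Rule for the calls: active = inhibition at 20 µM, scaled per plate between control wells, above about 37% (limit read from the data); inactive = the rest.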

For this assay, the target named is Tyrosine-protein phosphatase non-receptor type 5 (Homo sapiens) (UniProt P54829). The assay can be described thus: STEP phosphatase inhibitors, primary screen, biochemical, fluorescence intensity, uHTS (AID 588621).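 Note: 0% = DMSO with enzyme and substrate and 100% = substrate only without enzyme.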 The following applies: recombinant STEP, OMFP fluorogenic substrate, at 20 µM, stronger effect = higher value. The essentials: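 System: STEP phosphatase, cell-free reaction; Buffer or medium: Bis-Tris pH 6.0 buffer with DTT, detergent; Incubation: 20 min at room temperature, dark; Measured by: fluorescence, 480/540 nm.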
Tyrosine-protein phosphatase non-receptor type 5 (Homo sapiens), sequence (P54829 whole entry, looked up): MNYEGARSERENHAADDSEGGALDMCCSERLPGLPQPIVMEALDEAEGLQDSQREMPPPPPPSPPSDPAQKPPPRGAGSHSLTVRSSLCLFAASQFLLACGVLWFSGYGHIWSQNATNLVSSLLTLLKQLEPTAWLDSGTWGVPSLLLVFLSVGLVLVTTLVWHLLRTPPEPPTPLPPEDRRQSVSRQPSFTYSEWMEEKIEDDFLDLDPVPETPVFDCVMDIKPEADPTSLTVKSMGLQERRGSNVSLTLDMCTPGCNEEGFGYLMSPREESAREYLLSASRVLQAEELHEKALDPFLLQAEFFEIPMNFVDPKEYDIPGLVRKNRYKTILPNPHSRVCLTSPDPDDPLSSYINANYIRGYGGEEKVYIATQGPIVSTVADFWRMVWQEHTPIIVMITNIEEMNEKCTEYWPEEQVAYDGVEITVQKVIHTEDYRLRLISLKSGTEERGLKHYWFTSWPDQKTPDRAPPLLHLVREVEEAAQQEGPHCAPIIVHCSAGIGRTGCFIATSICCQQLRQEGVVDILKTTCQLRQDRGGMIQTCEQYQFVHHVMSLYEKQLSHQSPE
By inhibition is commonly meant the change of the read-out against control, counted positive when it falls. Consider `COc1ccc(Cc2cc(-c3ccc(F)cc3)n[nH]c2=O)cc1`, for which the inhibition is 1.1%.
In the case of `CC(O)C(NS(=O)(=O)c1ccc(Cl)cc1)C(=O)OCc1cc([N+](=O)[O-])cc2c1OCOC2` (stereo not given) it was -3.7%.
In the case of `O=C(Nc1cccnc1)c1cc2cc(Br)ccc2oc1=O`, the inhibition is 86.4% (active).
Take `CCOc1ccc(C(CC(=O)O)n2cnnn2)cc1OC` (stereo not given): the inhibition was -2.9%.
Regarding `CCc1ccc(NC(=O)CS(=O)CC(=O)N2CCN(c3ccccc3F)CC2)cc1` (stereo not given), the inhibition was 2.2%.
The same measure for `O=C(COC(=O)c1cc([N+](=O)[O-])ccc1NCc1ccccc1)NC1CCCCC1`: 0.9%; for `CCCCSCCCNC(=O)C1CCC(CNS(=O)(=O)c2ccc(NC(C)=O)cc2)CC1` (stereo not given): 1%.
The same measure for `Cn1c(Cc2csc(N)n2)nnc1SC/C=C/c1ccccc1`: -1.7%; for `C[C@H](CO)N1C[C@H](C)[C@H](CN(C)C(=O)c2ccncc2)OCc2ccccc2-c2c(n(C)c3ccccc23)C1=O`: 1.4%.
For the compound `COc1ccc(NC(=O)c2ccco2)cc1NC(=O)c1ccc(C#N)cc1F`, the inhibition was -1.6%.
In the case of `COC(=O)Cn1cnc2scc(-c3ccc(C)c(C)c3)c2c1=O` it was 1.3%.
In the case of `COc1ccc(NC(=O)COc2ccc(C(=O)OCC(=O)N(C)C3CCS(=O)(=O)C3)cc2OC)cc1` (stereo not given) it was -4.8%; in that of `CN(C(=O)COC(=O)c1cc(-c2ccco2)nc2ccccc12)C1CCS(=O)(=O)C1` (stereo not given), 64.5% (active); in that of `COC(=O)C1=C(C)NC(=S)NC1c1ccc(OCC(=O)N2CC(C)OC(C)C2)c(OC)c1` (stereo not given), -3.9%.
In the case of `CN(C(=O)CSc1nnc(N)s1)c1c(N)n(Cc2ccccc2)c(=O)[nH]c1=O` it was 2%.
`CCC(=O)c1cc2c(cc1NC(=O)c1cccs1)OCCO2`: the inhibition was -2.5%.
`CC1=C(C(=O)N2CCOCC2)CC(CC(=O)NCCCN(C)C)C(=O)N1Cc1ccc(C(C)(C)C)cc1` (stereo not given): the inhibition is -2.8%.
The same measure for `CCCCc1nccn1CCn1ccnc1CCCC`: 1.5%; for `Cc1ccc(NC2=C(Cl)C(=O)OC2OC(=O)c2ccccc2C)cc1` (stereo not given): -1.2%.
The same measure for `Cc1ccn2c(=O)nc(SCC(=O)NCc3ccc(F)cc3)nc2c1`: 0.1%.
In the case of `N#Cc1ccc(C(=O)Nc2cccc3cccnc23)c(F)c1` it was 97.4% (active); in that of `O=C(O)c1ccc(NS(=O)(=O)c2cccc3nsnc23)cc1`, 1.7%.
In the case of `COc1ccc2oc(=N)c(C(=O)Nc3ccc(Br)cc3)cc2c1`, the inhibition was -1.8%.
As to `O=C(Nc1ccc(N2CCN(C(=O)C3CC3)CC2)cc1)c1cccs1`, the inhibition is -1.5%.
The same measure for `C=CCO/N=C(\C)c1c(O)c(C)c(-c2ccccc2)n(-c2ccccc2)c1=O`: 6.7%.
The same measure for `Oc1ccccc1C=NC1CCCCC1N=Cc1ccccc1O` (stereo not given): 2.7%; for `CC(C)(C)c1ccc(SCCc2ccncc2)cc1`: 0%; for `CCOCCCNc1c(CC)c(C)c(C#N)c2nc3ccccc3n12`: -1%.
Regarding `CSc1ccc(C#N)cc1NC(=O)c1ccc(Cl)cc1`, the inhibition was -9.6%.
Turning to `C=CC1=C(C(=O)O)N2C(=O)[C@@H](NC(=O)/C(=N/OCC(=O)O)c3csc(N)n3)[C@H]2SC1`, the inhibition is 97.4% (active).
On to `Cn1c2ccccc2c(=O)c2c(=O)n(Cc3ccco3)c(COc3ccccc3)nc21`, for which the inhibition is 70.7% (active).
The same measure for `O=C(OCC(=O)N1CCN(C(=O)c2ccco2)CC1)c1ccccc1Cc1ccccc1`: -3.5%; for `C=CCc1ccccc1OCC(O)CN1CCN(CCO)CC1` (stereo not given): -0.9%; for `Cn1ncc(Br)c1C(=O)NC1CCCC1`: -1.6%.
With `CC(=O)c1nc(N2C(=O)C3CC=C(C)CC3C2=O)sc1C` (stereo not given), the inhibition is -0.6%.
The same measure for `Cc1ccc(OCC(=O)Nc2ccc(-c3nc4ncccc4o3)cc2)cc1`: 54.1% (active); for `CCCC1C(=O)N2C(N(C)C)=Nc3ccc(C)cc3N2C1=O` (stereo not given): -0.2%.
The same measure for `Cc1ccc(C(=O)N(CC(=O)NC2CCCC2)c2ccc(F)cc2)s1`: -0.9%; for `Cc1c(/C=N\NC(=O)c2cc3ccccc3o2)c2ccccc2n1C`: -0.5%; for `O=S(=O)(NCC1CN(S(=O)(=O)c2ccc3c(c2)OCCO3)C1)c1c(F)cccc1F`: -0.5%.
In the case of `CCCCC(=O)Nc1nc(C)c(-c2csc(Nc3ccc(Cl)cc3)n2)s1` it was -1.7%; in that of `O=C(NCc1ccc(F)cc1)c1cc(C2CCCCN2C(=O)c2ccccn2)on1` (stereo not given), -0.8%; in that of `CCOc1nnc(C)c2c(C)n(-c3cccc(Cl)c3)nc12`, -2.6%.
Turning to `CC1CN(C(=O)COC(=O)c2cccc(NS(=O)(=O)c3ccccc3)c2)CC(C)O1` (stereo not given), the inhibition was 0.4%.
With `O=C(NCc1ccco1)C1CCCN(S(=O)(=O)c2ccccc2)C1` (stereo not given), the inhibition was 2.1%.
Regarding `CCc1ccc(C2C(C#N)=C(N)N(N3CCOCC3)C3=C2C(=O)CC(C)(C)C3)s1` (stereo not given), the inhibition is -1.9%.
The same measure for `O=C(COc1cccc(F)c1)Oc1ccc(C(=O)c2ccccc2)cc1`: 89.8% (active); for `COCCCNC(=O)[C@H]1N2C(=O)c3ccccc3C2SC1(C)C` (stereo not given in full): 0.9%; for `COc1ccc(-c2cc(C(F)(F)F)nc(S(C)(=O)=O)n2)cc1OC`: 0.2%.
Consider `Cc1ccc(S(=O)(=O)c2c[nH]c3ccc(Cl)cc3c2=O)cc1`, for which the inhibition was 37.4% (active).
In the case of `COc1ccc(CCN2CC(C(=O)NCCN3CCNC3=O)CCC2=O)cc1` (stereo not given) it was -4.2%.
The same measure for `CNc1cncc(-c2ccc(NS(C)(=O)=O)cc2)n1`: 4.2%.
For the compound `O=C(N/N=C\c1cccc(Br)c1)c1ccccc1-n1cccc1`, the inhibition is -2.3%.
In the case of `CCOc1ccc(NC(=S)N2CCCCCC2)cc1` it was -2.3%; in that of `COCc1c(C(=O)N/N=C/C2CC=CCC2)nnn1-c1nonc1N` (stereo not given), 44.4% (active).
The same measure for `COc1ccc2[nH]c3nc(SCC(=O)NC4CC4)nnc3c2c1`: -4.6%; for `Cc1ccc(C(=O)NCC(=O)OCc2nnc(-c3ccccc3)o2)cc1`: -0.5%.
For the compound `CC(C)(C)NC(=O)CSC(=Nc1ccccc1F)NC#N`, the inhibition is -0.7%.
On to `S=C(c1ccc(-c2ccccc2)o1)N1CCCCC1`, for which the inhibition was 10%.
The same measure for `O=C1C(=O)N(CCN2CCOCC2)C(c2ccccn2)/C1=C(/O)c1ccc(Cl)cc1` (stereo not given): -3.3%.
